{"source": "PubChem BioAssay", "note": "A number with no mark means an inactive call. Calls of active or inactive are those of the source.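 Rule for the calls, unless noted: active = viability at or under a set limit in both replicates, limit being median viability minus 3 SD (cut at about 48% in these data, passing the limit was not always enough); inconclusive = at or under the limit in just one replicate; inactive = at or above the limit in both replicates.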"}
{"assay": "HUVEC growth inhibition – cell-based, human, primary screen (AID 575;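 active = viability at or below 30% in both replicate assays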;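 note: 100% = median of untreated cell wells with 0.1% DMSO on each plate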)", "details": "HUVEC proliferation, CellTiter-Glo luminescence, 72 h; at 10 µM; stronger effect = lower value", "how_it_was_run": "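Test system: primary human umbilical vein endothelial cells. Quantity: 1250 cells/well. Compound: single 10 µM dose, 0.1% DMSO, from 5x medium stock. Timing: 72 h treatment at 37 °C. Detection: ATP-based CellTiter-Glo luminescent read. Benchmarks: vehicle and MePR control wells. Format: 384-well plates coated with collagen.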", "units": {"viability": "%"}}
{"smiles": "Cn1cc(C(=O)NC2CCCCCCC2)c(=O)c2cc(S(=O)(=O)N3CCCC3)ccc21", "viability": 79.8}
{"smiles": "Cc1ccc(C2=N/C(=C/N3CCOCC3)C(=O)O2)cc1", "viability": 82.5}
{"smiles": "CCc1ccccc1NC(=O)C(CC)Sc1nc2cc3c(cc2c(=O)n1Cc1ccco1)OCO3", "note": "(configuration not stated)", "viability": 62.6}
{"smiles": "Cc1cc(C(=O)NCc2cccnc2)no1", "viability": 108}
{"smiles": "Cc1cc(/C=N\\O)c(C)n1-c1ccncc1", "viability": 83.8}
{"smiles": "O=C(Cn1c(=O)n(CC2CCCO2)c(=O)c2ccccc21)c1ccccc1", "note": "(configuration not stated)", "viability": 79.1}
{"smiles": "O=C(c1ccco1)N1CCN(CC2CC3C=CC2C3)CC1", "note": "(configuration not stated)", "viability": 110}
{"assay": "H69AR cell proliferation blockers – human, duplicate replicates, primary screen (AID 580);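 note: 100% = mean luminescence of untreated wells and 0% = no signal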", "details": "H69AR lung tumor cells viability, ATP luminescence, 72 h; at 10 µM; stronger effect = lower value"}
{"smiles": "Cc1ccc2c(c1C)NC(C(=O)O)C1CC=CC21", "note": "(configuration not stated)", "viability": "98.2%"}
{"smiles": "Cc1cc(C)cc(OCC(=O)NC2=NCCS2)c1", "viability": "96.1%"}
{"smiles": "COc1cccc(NS(=O)(=O)c2ccc3[nH]cc(C(=O)NC4CC4)c(=O)c3c2)c1", "viability": "70.1%"}
{"smiles": "COc1ccc(OC)c(NC(=O)C2C3CC4OC(=O)C2C4C3)c1", "note": "(configuration not stated)", "viability": "98.3%"}
{"smiles": "CN(C)C(=O)COc1ccc2cc(-c3ccccc3)c(=O)oc2c1", "viability": "90.7%"}
{"smiles": "CC1CN(CC(O)COc2ccccc2C(C)(C)C)CC(C)O1", "note": "(configuration not stated)", "viability": "78%"}
{"smiles": "CN(C)CCCN1c2ccccc2CCc2ccc(Cl)cc21", "viability": "65.2%"}
{"smiles": "COc1ccc(NC(=O)c2oc3ccccc3c2NC(=O)c2ccco2)cc1", "viability": "78.4%"}
{"smiles": "CC1(C)SC2[C@H](NC(=O)C(NC(=O)N3CCNC3=O)c3ccccc3)C(=O)N2C1C(=O)O", "note": "(some centres not stated)", "viability": "95.3%"}
{"smiles": "CC(=O)OC1CSc2nc3ccccc3n2C1", "note": "(configuration not stated)", "viability": "93.4%"}
{"smiles": "O=S(=O)(NCC1CCCO1)c1ccc2c(c1)OCCO2", "note": "(configuration not stated)", "viability": "97.6%"}
{"smiles": "O=c1c2ccccc2c(/C=N/n2cnnc2)c(O)n1-c1ccccc1", "viability": "100%"}
{"smiles": "COc1ccc(C2=CC(=O)OC3(CCCCC3)O2)cc1", "viability": "56.5%"}
{"smiles": "CCCC1(C(=O)OC)NC(c2cc(OC)c(OC)c(OC)c2)C2C(=O)N(CC)C(=O)C21", "note": "(configuration not stated)", "viability": "88.9%"}
{"smiles": "C#CCN(C)Cc1ccccc1", "viability": "93.8%"}
{"smiles": "CCOC(=O)CSc1nc2sc(C)c(C)c2c(=O)[nH]1", "viability": "92.2%"}
{"smiles": "c1coc(CN(Cc2cccs2)Cc2nnnn2C2CCCCC2)c1", "viability": "75.7%"}
{"smiles": "CCn1cnc2sc(C(=O)Nc3ccc4c(c3)OCO4)c(C)c2c1=O", "viability": "94%"}
{"smiles": "COc1ccc(CCN(Cc2cc3cccc(C)c3[nH]c2=O)C(=O)N2CCCC2)cc1OC", "viability": "98.8%"}
{"smiles": "COCCCNC(=O)C1CCN(C(=O)Nc2ccc(Cl)cc2)CC1", "viability": "99%"}
{"smiles": "CC1(C)CC(=O)C(C=NC(CCC(N)=O)C(=O)O)=C(O)C1", "note": "(configuration not stated)", "viability": "91.9%"}
{"smiles": "O=c1c(O)c(-c2ccc(O)cc2O)oc2cc(O)cc(O)c12", "viability": "97.4%"}
{"smiles": "CNC(=O)OC(C)CNS(=O)(=O)c1ccc(C)cc1", "note": "(configuration not stated)", "viability": "97%"}
{"smiles": "Cc1ccc(S(=O)(=O)N2CCN(c3nc(C(C)C)c4c(c3C#N)CC(C)(C)OC4)CC2)cc1", "viability": "79.6%"}
{"smiles": "Cc1ccc(Cl)cc1N1CCN(C(=O)CN2C(=O)c3cccc4cccc2c34)CC1", "viability": "72.1%"}
{"smiles": "Cc1ccc2c(CC(=O)OCc3csc(C)n3)coc2c1", "viability": "98.5%"}
{"smiles": "CC(C)(C)n1ncc2c(=O)n(CC(=O)NCc3ccccc3)cnc21", "viability": "15.5% (active)"}
{"smiles": "COc1ccc(OCC(=O)Nc2ccc(N3CCOCC3)c(Cl)c2)cc1", "viability": "90.3%"}
{"smiles": "O=C(Nc1ccccc1-c1ccccc1)NC1CCN(C(=O)N2CCOCC2)CC1", "viability": "103%"}
{"smiles": "O=C1[C@@H]2C(c3ccccc3Cl)=NO[C@@H]2C(=O)N1Cc1ccccc1", "viability": "104%"}
{"smiles": "CC(=O)c1ccc(NC(=O)CCc2c(C)nc3ncnn3c2C)cc1", "viability": "93.1%"}
{"smiles": "Cc1nc2scc(-c3ccco3)c2c(=O)n1/N=C/N(C)C", "viability": "95.3%"}
{"smiles": "O=C(O)c1ccc(COc2ccc(Cl)cc2)o1", "viability": "98.1%"}
{"smiles": "Cn1cc(C(=O)NC2CCCCCCC2)c(=O)c2cc(S(=O)(=O)N3CCCC3)ccc21", "viability": "90.9%"}
{"smiles": "Cc1ccc(C2=N/C(=C/N3CCOCC3)C(=O)O2)cc1", "viability": "90.6%"}
{"smiles": "CCc1ccccc1NC(=O)C(CC)Sc1nc2cc3c(cc2c(=O)n1Cc1ccco1)OCO3", "note": "(configuration not stated)", "viability": "28.3% (active)"}
{"smiles": "Cc1cc(C(=O)NCc2cccnc2)no1", "viability": "99.2%"}
{"smiles": "Cc1cc(/C=N\\O)c(C)n1-c1ccncc1", "viability": "91.4%"}
{"smiles": "O=C(Cn1c(=O)n(CC2CCCO2)c(=O)c2ccccc21)c1ccccc1", "note": "(configuration not stated)", "viability": "81.5%"}
{"smiles": "O=C(c1ccco1)N1CCN(CC2CC3C=CC2C3)CC1", "note": "(configuration not stated)", "viability": "95.8%"}
